viability, Activity and Papp data for two compounds are collected here from ChEMBL document CHEMBL3739301, “Design, synthesis and biological evaluation of tricyclic diterpene derivatives as novel neuroprotective agents against ischemic brain injury” (Eur J Med Chem, 2015).

Series [1] is described as follows: Neuroprotective activity against glutamate-induced neuronal cell death in Sprague-Dawley rat CGN cells assessed as cell viability at 50 uM preincubated for 24 hrs followed by glutamate challenge measured after 24 hrs by MTT assay (reference value: 40.4%). Type of series: functional. The conditions noted are these: read-out: Activity. On the technique in general: Tetrazolium dyes change colour on reduction, which living cells bring about.

Series [2] can be described thus: Neuroprotective activity against glutamate-induced neuronal cell death in Sprague-Dawley rat CGN cells at 50 uM preincubated for 24 hrs followed by glutamate challenge measured after 24 hrs relative to control. Type of series: functional.
Series [3] in a line: Neuroprotective activity against oxygen-glucose deprivation-induced neuronal cell death in Sprague-Dawley rat CGN cells assessed as cell viability at 50 uM preincubated for 24 hrs followed by induction of oxygen-glucose deprivation measured after 24 hrs by MTT assay (reference value: 48.7%). Format: functional. To be noted: read-out: Activity.
Series [4] in a line: Neuroprotective activity against oxygen-glucose deprivation-induced neuronal cell death in Sprague-Dawley rat CGN cells at 50 uM preincubated for 24 hrs followed by induction of oxygen-glucose deprivation measured after 24 hrs relative to control. Format: functional.
The subject of series [5] is Rattus norvegicus. In words: Anti-ischemic activity in Sprague-Dawley rat transient middle cerebral artery occlusion model assessed as reduction in infarct volume at 3 mg/kg, iv administered for 2 to 6 hrs post middle cerebral artery occlusion measured at 24 hrs by TTC staining-based morphometric analysis. Format: organism-based. To be noted: in vivo. Summed up: (§1)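 Male Sprague-Dawley rats (260-280 g), middle cerebral artery occluded 2 h by intraluminal nylon monofilament, then reperfused; body temperature held at 37 C. Drug given iv at 2, 4 and 6 h after ischemia onset (test agent in DMSO, edaravone in saline; vehicle controls). Neurological scoring at 24 h; 2 mm coronal slices stained with 2% TTC 20 min at 37 C, formalin-fixed; infarct volume by morphometry; n = 8-12.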

The subject of series [6] is Rattus norvegicus. Description: Anti-ischemic activity in Sprague-Dawley rat transient middle cerebral artery occlusion model assessed as reduction in neurological deficit at 3 mg/kg, iv administered for 2 to 6 hrs post middle cerebral artery occlusion measured at 24 hrs. Type of series: functional, organism-based. The essentials:
(§2)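 Male SD rats (260–280 g); intraluminal nylon suture (~0.26 mm, round tip) occluded MCA for 2 h, then withdrawn for reperfusion, body temperature held at 37 °C. Given iv at 2, 4 and 6 h after ischemia onset; 10 mg/kg in DMSO or 3 mg/kg in saline; DMSO or saline vehicle controls. Neurological score at 24 h after MCAO; n = 8–12, mean ± SD.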

The subject of series [7] is Rattus norvegicus. In words: Antioxidant activity in Sprague-Dawley rat transient middle cerebral artery occlusion model assessed as […] in GSH level in ipsilateral cortex at 3 mg/kg, iv measured at 24 hrs post middle cerebral artery occlusion. Type of series: functional, organism-based. The essentials: (§3)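 Rat tMCAO: 2 h suture occlusion, then reperfusion. Dosing iv at 2, 4 and 6 h after onset, 10 mg/kg (DMSO) or 3 mg/kg (saline). At 24 h the ipsilateral cortex was lysed in RIPA buffer and protein quantified by BCA. GSH concentration and SOD activity were then measured with commercial kits.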

For series [8], the system named is Rattus norvegicus. Description: Antioxidant activity in Sprague-Dawley rat transient middle cerebral artery occlusion model assessed as […] in SOD level in ipsilateral cortex at 3 mg/kg, iv measured at 24 hrs post middle cerebral artery occlusion. Type of series: functional, organism-based. The essentials:
as §3

Series [9] relates to Rattus norvegicus. In words: Toxicity in Sprague-Dawley rat transient middle cerebral artery occlusion model at 10 mg/kg, iv. The conditions noted are these: in vivo. Type of series: organism-based.
Series [10] is described as follows: Neuroprotective activity against glutamate-induced neuronal cell death in Sprague-Dawley rat CGN cells assessed as cell viability at 10 uM preincubated for 24 hrs followed by glutamate challenge measured after 24 hrs by MTT assay (reference value: 40.4%). Type of series: functional. To be noted: read-out: Activity.
The nature of series [11]: Neuroprotective activity against oxygen-glucose deprivation-induced neuronal cell death in Sprague-Dawley rat CGN cells assessed as cell viability at 10 uM preincubated for 24 hrs followed by induction of oxygen-glucose deprivation measured after 24 hrs by MTT assay (reference value: 48.7%). Type of series: functional. The conditions noted are these: read-out: Activity.

A short description of series [12]: Neuroprotective activity against glutamate-induced neuronal cell death in Sprague-Dawley rat CGN cells at 10 uM preincubated for 24 hrs followed by glutamate challenge measured after 24 hrs relative to control. Format: functional.
Series [13] deals with neuronal. Description: Neuroprotective activity against glutamate-induced neuronal cell death in Sprague-Dawley rat CGN cells assessed as increase in cell viability preincubated for 24 hrs followed by glutamate challenge measured after 24 hrs by MTT assay. Format: functional, cell-based.
Series [14] can be described thus: Neuroprotective activity against oxygen-glucose deprivation-induced neuronal cell death in Sprague-Dawley rat CGN cells assessed as cell viability at 1 uM preincubated for 24 hrs followed by induction of oxygen-glucose deprivation measured after 24 hrs by MTT assay (reference value: 48.7%). The conditions noted are these: read-out: Activity. Type of series: functional.

The nature of series [15]: Neuroprotective activity against oxygen-glucose deprivation-induced neuronal cell death in Sprague-Dawley rat CGN cells at 10 uM preincubated for 24 hrs followed by induction of oxygen-glucose deprivation measured after 24 hrs relative to control. Type of series: functional.
A short description of series [16]: Neuroprotective activity against nutrient deprivation-induced neuronal cell death in Sprague-Dawley rat CGN cells at 10 uM preincubated for 24 hrs followed by induction of nutrient deprivation measured after 24 hrs relative to control. Type of series: functional. The essentials:
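Primary rat cerebellar granule neurons (8-day-old Sprague-Dawley pups, DIV 6-8) pretreated 24 h with compound (0.1% DMSO final), then deprived of B27 serum substitute for 24 h. MTT viability (0.5 mg/ml, 4 h) read at 570 nm against control = 100%; neuroprotection percentage derived from the basal deprived value; mean ± SD, n = 3.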

Series [17] can be described thus: Neuroprotective activity in Sprague-Dawley rat CGN cells assessed as upregulation of HO-1 expression after 24 hrs by Western blot analysis. Format: functional, cell-based. The essentials:
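Primary granule neurons treated with a concentration series for 24 h, lysed in RIPA buffer, protein by BCA. Separated on 15% SDS-PAGE, transferred to PVDF, blocked in 5% BSA. Primary antibody overnight at 4 °C, secondary 30 min at room temperature; chemiluminescent detection. HO-1 quantified by densitometry normalized to β-actin. n = 3, mean ± SD.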

Series [18] deals with neuronal. Description: Neuroprotective activity against glutamate-induced neuronal cell death in Sprague-Dawley rat CGN cells assessed as increase in SOD level at 10 uM preincubated for 24 hrs followed by glutamate challenge measured after 24 hrs. Format: functional, cell-based.
The subject of series [19] is neuronal. Description: Neuroprotective activity against glutamate-induced neuronal cell death in Sprague-Dawley rat CGN cells assessed as increase in GSH level at 10 uM preincubated for 24 hrs followed by glutamate challenge measured after 24 hrs. Type of series: functional, cell-based. The essentials:
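Granule neurons pretreated 24 h with […] compound, then […] for 24 h. Lysed in buffer containing protease inhibitor cocktail; protein determined by BCA. SOD activity and GSH level measured with commercial kits. n = 3, mean ± SD.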

Series [20] is described as follows: Permeability of the compound at 25 ug/ml after 18 hrs by PAMPA assay. Format: ADME. To be noted: read-out: permeability. For orientation: In PAMPA a lipid-coated filter parts donor from acceptor wells.
Series [21] in a line: Cytotoxicity against Sprague-Dawley rat CGN cells at <10 uM after 72 hrs by MTT assay. Type of series: cell-based. Summed up: (§4)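 Primary cerebellar granule neurons from 8-day SD rat pups; cytosine arabinoside […] added at 24 h, used at DIV 6–8. Cells exposed to a concentration series for 72 h, 0.1% DMSO final. Viability by MTT (0.5 mg/ml, 4 h, 37 °C); formazan dissolved in DMSO, OD 570 nm. n = 3, mean ± SD.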

Series [22] can be described thus: Cytotoxicity against Sprague-Dawley rat CGN cells at 50 to 100 uM after 72 hrs by MTT assay. Format: cell-based. The essentials:
as §4

The test system of series [23] is Rattus norvegicus. In words: Anti-ischemic activity in Sprague-Dawley rat transient middle cerebral artery occlusion model assessed as reduction in infarct volume at 10 mg/kg, iv administered for 2 to 6 hrs post middle cerebral artery occlusion measured at 24 hrs by TTC staining-based morphometric analysis. Format: organism-based. Further details: scale not given: the % may be the effect or the level left. To be noted: in vivo. Summed up:
as §1

Series [24] deals with Rattus norvegicus. In words: Anti-ischemic activity in Sprague-Dawley rat transient middle cerebral artery occlusion model assessed as reduction in neurological deficit at 10 mg/kg, iv administered for 2 to 6 hrs post middle cerebral artery occlusion measured at 24 hrs. Type of series: functional, organism-based. Summed up: as §2
Series [25] concerns Rattus norvegicus. In words: Antioxidant activity in Sprague-Dawley rat transient middle cerebral artery occlusion model assessed as […] in GSH level in ipsilateral cortex at 10 mg/kg, iv measured at 24 hrs post middle cerebral artery occlusion. Format: functional, organism-based. The essentials:
as §3

Series [26] deals with Rattus norvegicus. Description: Antioxidant activity in Sprague-Dawley rat transient middle cerebral artery occlusion model assessed as […] in SOD level in ipsilateral cortex at 10 mg/kg, iv measured at 24 hrs post middle cerebral artery occlusion. Format: functional, organism-based. The essentials: as §3

The source made the active and inactive calls. No cut-off for these calls is given here.

On to `CC1=NN(c2ccccc2)C(=O)C1` [EDARAVONE], for which the viability at 50 µM in [1] was 86.7%; in series [3] it was 85.8%. Also, the Activity is on record as 77.7% in series [2], 72.3% in series [4] and “Active” in the series on Rattus norvegicus [5]. In addition, the result in the series on Rattus norvegicus [6], in the series on Rattus norvegicus [7] and with Rattus norvegicus [8] was Active.
With `CCCCNC(=O)c1cc2c(cc1OC)[C@@]1(C)CC[C@H](O)C(C)(C)[C@@H]1CC2`, the Activity entry was “Non-toxic” in the series with Rattus norvegicus [9]; 90.1% in [12]; “Dose-dependent effect” in the series with neuronal [13]; 75.4% in series [15]; 25.9% in series [16]; “Dose-dependent effect” in series [17]. Moreover, the Activity result in series [21] is listed as “Non-toxic”; in series [22], “Toxic”; in the series with Rattus norvegicus [23] it was 44%. Further, the viability at 10 µM in series [10] was determined as 94.1%; in series [11], 87.4%. Further, the viability at 1 µM in [14] was 58.9%. Moreover, the outcome with neuronal [18], in the series on neuronal [19], in the series with Rattus norvegicus [24], in the series on Rattus norvegicus [25] and with Rattus norvegicus [26] was Active. For the same compound, the Papp at 18 h, 25 ug/ml in series [20] worked out at 11.3 ×10⁻⁶ cm/s.
